# Only some compounds are listed: those with a hit (about 2.6% of all), similar ones and a draw of the others.
# SENP8 block-1: SENP8 protease inhibitors, primary screen, biochemical, luminescence. Sentrin-specific protease 8 (Homo sapiens), Q96LD8. purified SENP8, Z-RLRGG-aminoluciferin cleavage. inhibition, % at 10 µM. 330,000 tested, 1.2% active. AID 2540, 2010; in the data active means inhibition above about 50%
# Target sequence (Q96LD8 whole entry, looked up): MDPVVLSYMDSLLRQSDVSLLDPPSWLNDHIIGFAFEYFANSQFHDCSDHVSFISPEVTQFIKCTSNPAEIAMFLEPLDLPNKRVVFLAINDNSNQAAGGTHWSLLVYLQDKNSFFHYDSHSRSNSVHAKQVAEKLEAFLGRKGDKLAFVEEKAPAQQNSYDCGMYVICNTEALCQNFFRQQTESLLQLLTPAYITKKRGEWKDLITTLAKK
# SENP1 inh: human SENP1 catalytic domain inhibitors, primary screen, biochemical, FRET, uHTS; 360,000 tested, 0.21% active; recombinant SENP1 catalytic domain, CyPet-SUMO1-YPet FRET cleavage; Sentrin-specific protease 1 (Homo sapiens), Q9P0U3; AID 624204, 2012; inhibition, % at 10 µM;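 active means inhibition at least 30% at 10 µM, raw YFP signal under a set limit, fluorescence ratio 0.5 to 1.5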;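 further: 0% = enzyme with DMSO and 100% = no enzyme wells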
# Target sequence (Q9P0U3 419-644 limits assumed): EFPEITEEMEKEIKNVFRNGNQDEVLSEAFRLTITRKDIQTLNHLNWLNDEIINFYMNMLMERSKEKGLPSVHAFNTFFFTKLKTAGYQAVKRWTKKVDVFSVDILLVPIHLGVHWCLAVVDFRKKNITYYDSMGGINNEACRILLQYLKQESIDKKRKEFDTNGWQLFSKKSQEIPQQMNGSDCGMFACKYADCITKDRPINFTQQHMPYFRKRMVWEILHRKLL
#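 Controls: no-enzyme wells low, DMSO-plus-enzyme wells high control. Test system: human recombinant His6-tagged SENP1 catalytic domain enzyme. Reagent: SFCypet-SUMO1-SFYpet FRET protein substrate, 25 nM final. Doses: one dose per compound, 10 µM, 0.5% DMSO. Detection: FRET, CFP and YFP emission. Timing: 50 min reaction at room temperature.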
# SENP7 block: SENP7 protease inhibitors, primary screen, biochemical, luminescence, uHTS; Sentrin-specific protease 7 (Homo sapiens), Q9BQF6; recombinant SENP7, Z-RLRGG-aminoluciferin luminescence, 40 min; inhibition, % at 5 µM; 330,000 tested, 1.5% active; AID 434973, 2010;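 active means inhibition above about 50% at the single test dose, limit read from the data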;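 further: plate controls were DMSO with enzyme for no effect and no enzyme buffer wells for full effect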
# SENP8 block-2: human SENP8 protease inhibitors, primary screen, biochemical, fluorescence, Nedd8 protein substrate, uHTS; recombinant SENP8; inhibition, % at 20 µM; 360,000 tested, 0.64% active; AID 602440, 2012; in the data active means inhibition mostly above about 40%, no sharp cut-off; inactive means mostly below about 27%
# SENP6 block: SENP6 protease inhibitors, primary screen, biochemical, luminescence, uHTS. inhibition, % at 10 µM. Recombinant SENP6 catalytic domain, aminoluciferin luminescence. Sentrin-specific protease 6 (Homo sapiens), Q9GZR1. 330,000 tested, 1.8% active. AID 2599, 2010;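 active means inhibition above about 50% at the single tested dose, limit read from the data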;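 further: plate controls were DMSO wells with enzyme for no effect and DMSO wells lacking enzyme for full effect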
# Platelet DG rel: inhibitors of platelet dense granule secretion, primary screen, cell-based, MLPCN, human platelets | human platelet-rich plasma, SFLLRN dense granule ATP release, luminescence | inhibition, %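 (compounds screened at 7.5 µM in platelet-rich plasma)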 | 300,000 tested, 0.22% active | AID 1663, 2009;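 active means mean replicate score, as percent of positive control, at or above 50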
# SENP8 conf: SENP8 protease inhibitors, retest, confirmation, biochemical, luminescence, single concentration | inhibition, % at 12.5 µM | 6,200 tested, 40% active | shares compounds with SENP7 block | Recombinant SENP8, Z-RLRGG-aminoluciferin luminescence, 60 min;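 active means mean inhibition across replicates above about 50%, limit read from the data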
# SENP6 conf: SENP6 protease inhibitors, confirmation, biochemical, luminescence, single concentration | shares compounds with SENP7 block | recombinant SENP6, Z-RLRGG-aminoluciferin luminescence | inhibition, % at 12.5 µM | 6,200 tested, 58% active
# SENP7 conf: SENP7 protease inhibitors, retest, confirmation, biochemical, luminescence, single concentration; shares compounds with SENP7 block; recombinant SENP7, Z-RLRGG-aminoluciferin luminescence, 40 min; inhibition, % at 12.5 µM; 6,200 tested, 69% active; AID 488917, 2010
# Casp3 select: caspase-3 protease inhibitors, confirmation, selectivity assay for SENP inhibitor project, biochemical, single concentration; shares compounds with SENP7 block; purified caspase-3, Z-DEVD-aminoluciferin luminescence, 60 min; inhibition, % at 12.5 µM; 6,200 tested, 60% active; AID 488918, 2010;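 active means mean inhibition above about 50%, limit read from the data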;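 further: plate controls were enzyme with DMSO for no effect and wells without caspase-3 for full effect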
# Target sequence (P42574 28-227 limits assumed): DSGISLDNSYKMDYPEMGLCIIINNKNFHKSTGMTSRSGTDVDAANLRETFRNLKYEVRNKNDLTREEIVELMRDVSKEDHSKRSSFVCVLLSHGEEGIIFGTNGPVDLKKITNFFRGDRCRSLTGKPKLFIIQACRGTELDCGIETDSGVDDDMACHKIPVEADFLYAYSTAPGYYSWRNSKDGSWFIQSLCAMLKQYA
# SENP luc ctr: counter-screen for SENP inhibitors: luminescence interference; shares compounds with SENP7 block; Pre-incubated SENP8/Z-RLRGG-aminoluciferin, luciferase luminescence interference; inhibition, % at 12.5 µM; 6,200 tested, 39% active;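 active means mean inhibition above about 50% when retested at one dose, limit read from the data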;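 further: plate controls were DMSO wells with completed reaction for no effect and substrate without enzyme for full effect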
# Active calls of the source: *; ? = inconclusive; . = not tested or not shown.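 How the source made its calls, unless noted: active means mean inhibition above about 50% in the one-dose retest (limit read from the data); inactive means the rest.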
SMILES,SENP8 block-1,SENP1 inh,SENP7 block,SENP8 block-2,SENP6 block,Platelet DG rel,SENP8 conf,SENP6 conf,SENP7 conf,Casp3 select,SENP luc ctr
COc1ccc(-c2c(-c3cc(OC)cc(OC)c3)n(C)c3ccc(Br)cc23)cc1,0.8,-0.1,-6.1,-484.9,-7.5,.,.,.,.,.,.
Cc1cc(Cl)c(O)c(-n2nc3ccccc3n2)c1,19.6,3.2,70.8*,14.7,27.2,6.2,1.3,12.5,43.7,37.3,4.0
Nc1nonc1C(=O)OCC(=O)c1ccc(Cl)cc1,-1.8,0.8,-1.1,-0.1,-7.0,-3.4,.,.,.,.,.
CCOC(=O)c1sc(NC(=O)Nc2ccccc2)cc1C,81.0*,1.8,89.2*,-79.3,97.8*,-1.9,90.7*,90.7*,97.9*,68.5*,71.6*
N#C/C(=C/c1cccs1)c1nc2ccccc2[nH]1,29.5,-58.7,57.0*,-67.6,48.2,2.3,44.0,47.5,83.9*,58.4*,22.1
CCOc1ccc(N=Nc2c(=O)[nH]n3c(=O)cc(C)[nH]c23)cc1,92.0*,8.5,95.1*,38.1,95.5*,?,96.6*,97.6*,101.7*,97.8*,93.1*
N#CC1=C2SCN(Cc3ccccc3)CN2C(=O)CC1c1ccccc1F (stereo not drawn),12.5,-104.2,1.5,-48.1,3.7,-6.0,.,.,.,.,.
CCCCc1c(Cc2ccccc2)ncn1CCc1ccccc1OC,.,1.3,.,4.8,.,.,.,.,.,.,.
COc1ccc(NC(=O)CSc2nnc(-c3cccnc3)o2)c(OC)c1,-14.6,1.2,7.2,9.9,-14.3,4.7,.,.,.,.,.
COc1ccc(/C=C2\SC(=O)N(CCCC(=O)Nc3ccc(C(=O)O)cc3)C2=O)cc1,.,1.8,.,10.9,.,.,.,.,.,.,.
COc1ccc(C2Nc3cccc4cccc(c34)N2)cc1,13.6,-14.9,3.4,-5.0,63.7*,3.0,14.4,17.1,12.8,4.1,7.1
Clc1ccc(CSc2nnc(-c3ccc4c(c3)OCO4)o2)cc1,-13.2,3.7,-13.1,10.5,-6.2,4.5,.,.,.,.,.
COc1cc(OC)c(N(C)S(=O)(=O)c2cccc(C(=O)Nc3nnc(C4CC4)s3)c2)cc1Cl,-0.9,-3.6,5.3,-13.5,-9.7,-2.3,.,.,.,.,.
CCN(CC)c1ccc2nc3c4ccccc4c(=O)cc-3oc2c1,46.7,.,22.4,.,46.7,11.1,.,.,.,.,.
Cc1cc(C2=CC(=O)C[C@H](c3ccc4c(c3)OCO4)C2)ccc1F,-0.5,-0.1,8.6,9.2,-1.9,.,.,.,.,.,.
COc1cccc(C(=O)Nc2nc(-c3ccncc3)cs2)c1,-4.2,0.3,7.1,-14.6,1.0,1.7,.,.,.,.,.
CCOc1ccc(/C=N/NC(=O)c2nnn(-c3nonc3N)c2-c2cccs2)cc1,-7.5,1.2,8.8,-237.9,1.9,-3.7,.,.,.,.,.
NC1=NC(=Nc2ccc(Br)cc2)c2ccccc21,2.6,2.1,3.1,19.8,5.3,-2.3,.,.,.,.,.
NC(=O)c1ccc(-c2noc(-c3cccc(Cl)c3)n2)cc1,13.5,0.3,58.2*,9.4,5.9,.,-14.4,-8.4,7.5,15.9,-2.3
Oc1ccc(-c2csc(-c3ccccc3)n2)cc1O,35.5,-2.7,29.4,12.8,54.0*,12.2,60.4*,55.6*,73.0*,10.4,68.3*
Oc1ccc(-c2nc3ccccc3s2)c(O)c1,87.5*,-7.5,85.9*,-419.3,96.8*,16.3,94.6*,94.5*,100.9*,74.8*,77.7*
COc1ccc(CN=C2NN=C(c3ccc(Cl)cc3)CS2)cc1,-4.6,1.4,-7.4,15.2,-8.3,2.7,.,.,.,.,.
COc1cccc(C(=O)N=c2sc3c(C)ccc(OC)c3n2C)c1,68.1*,0.8,96.8*,-487.1,5.8,16.4,11.2,21.8,9.3,13.1,18.9
O=C(c1ccc(Cl)cc1)C1C2C(=O)N(c3ccccc3)C(=O)C2C2CCCN21 (stereo not drawn),.,-19.1,.,15.0,.,5.3,.,.,.,.,.
COc1ccc(C(O)c2nc(-c3ccccc3C)cs2)cc1 (stereo not drawn),.,2.0,.,8.6,.,.,.,.,.,.,.
SMILES,SENP8 block-1,SENP1 inh,SENP7 block,SENP8 block-2,SENP6 block,Platelet DG rel,SENP8 conf,SENP6 conf,SENP7 conf,Casp3 select,SENP luc ctr
Oc1ccccc1/C=N/Nc1cccc2cccnc12,86.5*,-66.5,88.2*,-60.7,92.3*,9.0,92.2*,96.1*,101.4*,79.9*,43.0
NC(=O)c1ccccc1N/C=C/C(=O)c1ccccc1,87.8*,-51.4,90.7*,-285.6,94.1*,27.8,86.6*,95.1*,101.8*,96.3*,80.9*
CC(=NNC(=O)c1cccs1)c1ccc2c(c1)OCCO2,-10.9,-0.5,-13.6,-49.4,-1.9,.,.,.,.,.,.
COc1cccc(NC(=O)Cc2ccccc2)c1,67.0*,-0.9,78.4*,18.0,74.0*,-3.6,69.8*,65.2*,89.8*,83.3*,76.3*
Fc1ccccc1CSc1nc2ccccc2[nH]1,78.5*,1.8,85.3*,16.2,82.9*,-8.8,86.4*,85.3*,95.5*,83.4*,85.6*
CCOC(=O)C1=C(COC(=O)c2ccc([N+](=O)[O-])s2)NC(=O)NC1C (stereo not drawn),75.6*,-7.9,43.6,31.9,74.7*,.,81.6*,87.3*,52.3*,17.7,-2.8
COc1ccc(C(=O)N=c2sc3c(C)ccc(OC)c3n2C)cc1OC,75.7*,4.1,89.4*,-446.4,83.9*,1.8,4.8,13.9,15.4,8.8,16.2
Cc1ccc2nc(-c3cccc(N)c3)oc2c1,95.5*,2.3,97.7*,-260.7,95.3*,23.1,32.8,97.0*,102.1*,95.3*,94.1*
CC1(C(=O)Nc2cccc3ccccc23)CC1(Br)Br (stereo not drawn),22.9,-6.5,7.5,-385.7,59.7*,-4.8,12.5,20.7,4.8,4.7,-2.8

# From PubChem
